The text below walks through data of ChEMBL document CHEMBL1129448, “Neurosteroid analogues. 4. The effect of methyl substitution at the C-5 and C-10 positions of neurosteroids on electrophysiological activity at GABAA receptors” (1996).

For assay [1], the species on record is Rattus norvegicus. Briefly: Compound was evaluated at 10 uM for its ability to initiate (gate) a current in the absence of GABA in cultured postnatal rat hippocampal neurons. It is filed as functional. On the set-up: unit not given here. Summed up:
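Whole-cell voltage clamp of cultured postnatal rat hippocampal neurons at -60 mV. Compound at 10 µM was applied without GABA by pressure ejection (500 ms, 10-20 psi) from a pipet within 5 µm. CsCl-based pipet solution, pH 7.3. DMSO final <0.2%. Peak directly gated current is expressed relative to the same cell's response to 2 µM GABA alone. Mean ± SEM, N cells.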

Assay [2] is filed under the species Rattus norvegicus. Briefly: Compound was evaluated at 10 uM GABA-mediated current in cultured postnatal rat hippocampal neurons. The class given is functional. Summed up:
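Whole-cell voltage clamp of cultured postnatal rat hippocampal neurons held at -60 mV. Compound at 10 µM was co-applied with 2 µM GABA by pressure ejection (500 ms jet, 10-20 psi) from a pipet within 5 µm of the cell. Pipet solution was CsCl-based, pH 7.3. DMSO final <0.2%. Current is given as % of 2 µM GABA alone (100% = no change). Mean ± SEM, N cells.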

Take `C[C@]12CC[C@@H](O)C[C@H]1CC[C@@H]1[C@@H]2CC[C@]2(C)[C@@H](C#N)CC[C@@H]12`: in assay [1], the Gated current came to 68. Further, in assay [2], the Potentation is 1297.

The molecule `C[C@]12CC[C@@H]3[C@H](CC[C@]4(C)[C@@H](C#N)CC[C@@H]34)[C@H]1CC[C@@H](O)C2` registered a Gated current in assay [1] of 28. In addition, the Potentation in assay [2] is listed as 452.

For the molecule `CC(=O)[C@H]1CC[C@H]2[C@@H]3CC[C@@H]4C[C@H](O)CC[C@@H]4[C@H]3CC[C@]12C`, the Gated current in assay [1] is listed as 110. The Potentation in assay [2] is on record as 754.

The molecule `CC(=O)[C@H]1CC[C@H]2[C@@H]3CCC4C[C@H](O)CC[C@@H]4[C@H]3CC[C@]12C` (stereo partly drawn) had a Gated current in assay [1] of 46. The molecule also showed a Potentation in assay [2] of 926.

As to `CC12CC[C@@H]3[C@H](CC[C@]4(C)[C@@H](C#N)CC[C@@H]34)[C@H]1CC[C@@H](O)C2` (stereo partly drawn), the Gated current in assay [1] is reported as 0. Besides, the Potentation in assay [2] worked out at 92.

As to `CC(=O)[C@H]1CC[C@H]2[C@@H]3CC[C@]4(C)C[C@H](O)CC[C@@H]4[C@H]3CC[C@]12C`, the Gated current in assay [1] came out at 12. Besides, in assay [2], the Potentation turned out to be 652.

Turning to `CC(=O)[C@H]1CC[C@H]2[C@@H]3CCC4(C)C[C@H](O)CC[C@@H]4[C@H]3CC[C@]12C` (stereo partly drawn), the Gated current in assay [1] was 0. Besides, the Potentation in assay [2] came out at 110.

Molecule `CC(=O)[C@H]1CC[C@H]2[C@@H]3CC[C@]4(C)C[C@H](O)CC[C@]4(C)[C@H]3CC[C@]12C` registered a Gated current in assay [1] of 24. This molecule displayed a Potentation in assay [2] of 498.

`CC(=O)[C@H]1CC[C@H]2[C@@H]3CCC4(C)C[C@H](O)CC[C@]4(C)[C@H]3CC[C@]12C` (stereo partly drawn): the Gated current in assay [1] is reported as 3. For the same molecule, the Potentation in assay [2] was determined as 294.

For `C[C@]12CC[C@H]3[C@@H](CCC4C[C@H](O)CC[C@@H]43)[C@@H]1CC[C@@H]2C#N` (stereo partly drawn), the Gated current in assay [1] stood at 42. This molecule also registered a Potentation in assay [2] of 1721.

In the case of `C[C@]12CC[C@H]3[C@@H](CC[C@@H]4C[C@H](O)CC[C@@H]43)[C@@H]1CC[C@@H]2C#N`, the Gated current in assay [1] is listed as 41. In assay [2], this molecule registered a Potentation of 1823.

`C[C@]12CC[C@@H](O)C[C@@H]1CC[C@@H]1[C@@H]2CC[C@]2(C)[C@@H](C#N)CC[C@@H]12` came in with a Gated current in assay [1] of 32. In assay [2], this molecule yielded a Potentation of 1829.

As for `CC(=O)[C@H]1CC[C@H]2[C@@H]3CC[C@H]4C[C@H](O)CC[C@]4(C)[C@H]3CC[C@]12C` [BREXANOLONE], the Gated current in assay [1] worked out at 26. The Potentation in assay [2] turned out to be 1111.

For the molecule `CC(=O)[C@H]1CC[C@H]2[C@@H]3CC[C@@H]4C[C@H](O)CC[C@]4(C)[C@H]3CC[C@]12C` [ELTANOLONE], the Gated current in assay [1] is recorded as 49. Moreover, in assay [2], the Potentation stood at 1023.
